Measurements reported in ChEMBL document CHEMBL3352732, “Nannozinones and sorazinones, unprecedented pyrazinones from myxobacteria” (J Nat Prod, 2014).
Converted amounts (≈) assume the structure as drawn.

Assays:
[1] = system: Pseudomonas aeruginosa; experiment: Antimicrobial activity against Pseudomonas aeruginosa 50071 after 24 to 48 hrs by serial dilution method; assay type: functional
How it was run: (§1)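 Compounds from 1 mg/mL stock, 2 and 20 μL aliquots, serially diluted 1:1 in 0.15 mL medium in microtiter plates. Shaken at 160 rpm, 30 °C, 24−48 h. MIC is the lowest concentration preventing visible growth.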

[2] = system: Mucor hiemalis; experiment: Antimicrobial activity against Mucor hiemalis 2656 after 24 to 48 hrs by serial dilution method; assay type: functional
How it was run: (§2)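 Yeasts and filamentous fungi tested in MYC medium (1.0% glucose, 1.0% phytone peptone, 50 mM HEPES, pH 7.0). Aliquots of 2 and 20 μL from 1 mg/mL stock, 1:1 serial dilution in 0.15 mL medium in microtiter plates. Incubated at 30 °C with shaking at 160 rpm for 24−48 h. MIC read as the lowest concentration with no visible growth.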

[3] = system: Escherichia coli; experiment: Antimicrobial activity against Escherichia coli 1116 after 24 to 48 hrs by serial dilution method; assay type: functional; how it was run: as §1
[4] = Cytotoxicity against human KB3-1 cells by MTT assay; assay type: functional, cell-based; details: KB 3-1
How it was run: (§3)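 MTT assay in 96-well plates, giving IC50. Media: DMEM for KB-3-1, A431, A549 and L929; F12K for PC-3; RPMI for MCF-7; EBM-2 for HUVEC; McCoy's for SKOV-3. All media had 10% FBS, and cells were kept at 37 °C under 10% CO2. Methanol served as negative control and epothilone A as positive control.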

[5] = system: Saccharomyces cerevisiae; experiment: Antimicrobial activity against Saccharomyces cerevisiae 70449 after 24 to 48 hrs by serial dilution method; assay type: functional; how it was run: as §2
[6] = system: Wickerhamomyces anomalus; experiment: Antimicrobial activity against Wickerhamomyces anomalus 6766 after 24 to 48 hrs by serial dilution method; assay type: functional; how it was run: as §2
[7] = Cytotoxicity against human SKOV3 cells by MTT assay; assay type: functional, cell-based; details: SK-OV-3; how it was run: as §3
[8] = system: Staphylococcus aureus; experiment: Antimicrobial activity against Staphylococcus aureus 346 after 24 to 48 hrs by serial dilution method; assay type: functional; how it was run: as §1
[9] = system: Mycolicibacterium diernhoferi; experiment: Antimicrobial activity against Mycobacterium diernhoferi 43542 after 24 to 48 hrs by serial dilution method; assay type: functional; how it was run: as §1
[10] = system: A549; experiment: Cytotoxicity against human A549 cells by MTT assay; assay type: functional, cell-based; how it was run: as §3
[11] = system: Chromobacterium violaceum; experiment: Antimicrobial activity against Chromobacterium violaceum 30191 after 24 to 48 hrs by serial dilution method; assay type: functional; how it was run: as §1
[12] = system: Nocardia sp.; experiment: Antimicrobial activity against Nocardia sp. 43069 after 24 to 48 hrs by serial dilution method; assay type: functional; how it was run: as §1
[13] = system: Trichosporon oleaginosus; experiment: Antimicrobial activity against Trichosporon oleaginosus 11815 after 24 to 48 hrs by serial dilution method; assay type: functional; details: Cutaneotrichosporon oleaginosum; how it was run: as §2
[14] = Cytotoxicity against human PC3 cells by MTT assay; assay type: functional, cell-based; details: PC-3; how it was run: as §3
[15] = system: Paenibacillus polymyxa; experiment: Antimicrobial activity against Paenibacillus polymyxa 36 after 24 to 48 hrs by serial dilution method; assay type: functional; how it was run: as §1
[16] = system: L929; experiment: Cytotoxicity against mouse L929 cells by MTT assay; assay type: functional, cell-based; how it was run: as §3
[17] = system: MCF7; experiment: Cytotoxicity against human MCF7 cells by MTT assay; assay type: functional, cell-based; how it was run: as §3
[18] = system: Candida albicans; experiment: Antimicrobial activity against Candida albicans 1665 after 24 to 48 hrs by serial dilution method; assay type: functional; how it was run: as §2
[19] = system: A-431; experiment: Cytotoxicity against human A431 cells by MTT assay; assay type: functional, cell-based; how it was run: as §3
[20] = system: HUVEC; experiment: Cytotoxicity against HUVEC cells by MTT assay; assay type: functional, cell-based; details: Homo sapiens; how it was run: as §3

Row | Molecule | MIC [1] | MIC [2] | MIC [3] | IC50 [4] | MIC [5] | MIC ([6]; Hansenula anomala) | IC50 [7] | MIC [8] | MIC [9] | IC50 [10] | MIC [11] | MIC [12] | MIC [13] | IC50 [14] | MIC [15] | IC50 [16] | IC50 [17] | MIC [18] | IC50 [19] | IC50 [20] | further results
1 | Cc1ccn2c(=O)c3cccn3c(=O)c12 | > 66.6 µg/mL | > 66.6 µg/mL | > 66.6 µg/mL | > 50 µM | > 66.6 µg/mL | 66.6 µg/mL (≈ 333 µM) | > 50 µM | > 66.6 µg/mL | > 66.6 µg/mL | > 50 µM | > 66.6 µg/mL | 16.6 µg/mL (≈ 82.9 µM) | > 66.6 µg/mL | > 50 µM | > 66.6 µg/mL | > 50 µM | > 50 µM | > 66.6 µg/mL |  |  | 
2 | NYSTATIN |  | 2.1 µg/mL |  |  | 16.6 µg/mL |  |  |  |  |  |  |  | 4.2 µg/mL |  |  |  |  | 8.3 µg/mL |  |  | MIC [6]: 16.6 µg/mL
3 | CC(=O)c1c(Cc2ccccc2)[nH]c(=O)c2cccn12 | > 66.6 µg/mL | > 66.6 µg/mL | > 66.6 µg/mL | 5.3 µM | > 66.6 µg/mL | > 66.6 µg/mL | 2.4 µM | > 66.6 µg/mL | > 66.6 µg/mL | 8.7 µM | > 66.6 µg/mL | 66.6 µg/mL (≈ 250 µM) | > 66.6 µg/mL | 16.9 µM | > 66.6 µg/mL | > 37.6 µM | 14.1 µM | > 66.6 µg/mL | 8.45 µM | 15.5 µM | 
4 | Cc1nc(Cc2ccccc2)c(O)nc1Cc1ccccc1 | > 66.6 µg/mL | > 66.6 µg/mL | > 66.6 µg/mL | > 34.5 µM | > 66.6 µg/mL | > 66.6 µg/mL | > 34.5 µM | > 66.6 µg/mL | > 66.6 µg/mL | > 34.5 µM | > 66.6 µg/mL | 67 µg/mL (≈ 231 µM) | > 66.6 µg/mL | > 34.5 µM | > 66.6 µg/mL | > 34.5 µM | > 34.5 µM | > 66.6 µg/mL |  |  | 
5 | GENTAMICIN | 42 µg/mL |  |  |  |  |  |  |  |  |  |  |  |  |  |  |  |  |  |  |  | 
6 | CN(C)[C@@H]1C(O)=C(C(N)=O)C(=O)[C@@]2(O)C(O)=C3C(=O)c4c(O)cccc4[C@@](C)(O)[C@H]3[C@H](O)[C@@H]12.Cl [OXYTETRACYCLINE HYDROCHLORIDE] |  |  | 0.42 µg/mL |  |  |  |  | 0.52 µg/mL | 0.52 µg/mL |  | 1 µg/mL | 0.52 µg/mL |  |  | 6.7 µg/mL |  |  |  |  |  | 
7 | COC(=O)[C@H](CCCCN(O)C(=O)/C=C/c1ccccc1)NC(=O)CC(O)(CC(=O)N[C@@H](CCCCN(O)C(=O)/C=C/c1ccccc1)C(=O)OC)C(=O)O | > 66.6 µg/mL | > 66.6 µg/mL | > 66.6 µg/mL | 0.05 µM | > 66.6 µg/mL | > 66.6 µg/mL | 1.95 µM | > 66.6 µg/mL | > 66.6 µg/mL | 0.12 µM | > 66.6 µg/mL | > 66.6 µg/mL | 66.6 µg/mL (≈ 86.6 µM) | 0.19 µM | > 66.6 µg/mL | 1.82 µM | 0.22 µM | 33.3 µg/mL (≈ 43.3 µM) | 0.1 µM | 0.05 µM | 
8 | C/C(=C\c1csc(C)n1)[C@@H]1C[C@@H]2O[C@@H]2CCC[C@H](C)[C@H](O)[C@@H](C)C(=O)C(C)(C)[C@@H](O)CC(=O)O1 [EPOTHILONE A] |  |  |  | 0.0096 µM |  |  | 0.0013 µM |  |  |  |  |  |  | 0.0024 µM |  | 0.0077 µM | 0.0022 µM |  |  |  | 
9 | COC(=O)c1c[nH]c2ccccc12 | > 66.6 µg/mL | > 66.6 µg/mL | > 66.6 µg/mL | > 56.8 µM | > 66.6 µg/mL | > 66.6 µg/mL | > 56.8 µM | > 66.6 µg/mL | > 66.6 µg/mL | > 56.8 µM | > 66.6 µg/mL | 33.3 µg/mL (≈ 190 µM) | > 66.6 µg/mL | > 56.8 µM | > 66.6 µg/mL | > 56.8 µM | > 56.8 µM | > 66.6 µg/mL |  |  | 
10 | O=c1cnc(CCc2ccccc2)c2n1CCC2 | 66.6 µg/mL (≈ 277 µM) | 33.3 µg/mL (≈ 139 µM) | 66.6 µg/mL (≈ 277 µM) | > 41.5 µM | 66.6 µg/mL (≈ 277 µM) | > 66.6 µg/mL | > 41.5 µM | 66.6 µg/mL (≈ 277 µM) | 33.3 µg/mL (≈ 139 µM) | > 41.5 µM | 66.6 µg/mL (≈ 277 µM) | 66.6 µg/mL (≈ 277 µM) | 66.6 µg/mL (≈ 277 µM) | > 41.5 µM | 66.6 µg/mL (≈ 277 µM) | > 41.5 µM | > 41.5 µM | 33.3 µg/mL (≈ 139 µM) | > 41.5 µM | > 41.5 µM | 
